# This is one part of a sample in which hits are shown more often than they occur.
# HCT116 PTEN-null: growth suppression of PTEN-null HCT116, primary screen, cell-based, CellTiter-Glo; HCT116 PTEN-null viability, 60 h; hits give low values; viability, % at 10 µM; 140,000 compounds, 1.2% hits;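 active = viability at or below a set limit, 4 SD under the median of all tested compounds, cut at about 3.7% in these data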;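 also: PTEN knockout HCT116 line with beta catenin targeted HCT116 as companion control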
# H69AR inhibit: proliferation blockers of H69AR lung cancer cells, primary screen, cell-based, human, 86K library. viability, % at 10 µM. 85,000 compounds, 6% hits. H69AR lung tumor viability, ATP luminescence, 72 h; hits give low values;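 active = viability at or below 40%; inactive = viability above 40%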;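 also: multidrug resistant small cell line overexpressing MRP-1 efflux transporter; 100% = mean luminescence of untreated control wells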
# HUVEC inhibit: inhibitors of HUVEC proliferation, primary screen, cell-based, 384-well; CellTiter-Glo luminescence, 72 h; hits give low values; viability, % at 10 µM (by protocol); 86,000 compounds, 1.1% hits; AID 648, 2007;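 active = viability at or below 30%; inactive = viability above 30%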;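 also: 100% = median luminescence of DMSO-only cell control wells on each plate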
# HCT116 bCat-KO: primary screen for growth suppressors in beta-catenin knockout HCT116 cells (colon tumor, human). HCT116 beta-catenin knockout viability, CellTiter-Glo, 60 h; hits give low values. viability, % at 10 µM. 140,000 compounds, 1.5% hits. AID 818, 2007;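 active = viability at or under a set limit, the compound median less 4 SD, cut at about 6% in these data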;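 also: 0% = Hyamine 1622 control at 20 µM and 100% = untreated cell control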
# Fibroblast inh: antiproliferative effect on LL 47 fibroblasts – human, LL 47 cells, CellTiter-Glo luminescence, primary screen. LL 47 human lung fibroblast viability, ATP luminescence; hits give low values. viability, % at 10 µM. 85,000 compounds, 1.1% hits;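 active = viability at or below 50% in the single dose screen; inactive = viability above 50%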;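 also: compound exposure lasted 72 h before the ATP readout; 100% = median luminescence of untreated cell-only wells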
#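 Assay system: human lung fibroblast line LL 47, low passage. Input: 1,150 fibroblasts seeded per well. Times: overnight cell rest, 72 h compound treatment at 37 °C. Evaluation: % viability of median cell-only signal. Technique: luminescent ATP detection, CellTiter-Glo. Control set: cell-only wells, no compound.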
# * = called active by the depositor; . = no result shown.
SMILES,HCT116 PTEN-null,H69AR inhibit,HUVEC inhibit,HCT116 bCat-KO,Fibroblast inh
CCCCS/C(=C(/C#N)C(N)=O)c1cc2c([nH]1)CCCC2,23.3,5.2*,68.9,19.7,66.6
C=CCn1c(SCc2ccc(C(=O)OC)cc2)nnc1-c1sc(N)nc1C,96.1,.,.,97.7,.
CCc1cccc(CC)c1NC(=O)CN1CC(C)SC1=NC1CCCCC1 (stereo not drawn),45.1,92.5,98.9,37.2,87.7
COc1cccc(C2=CC(c3cc(OC)ccc3OC)n3nnnc3N2)c1 (stereo not drawn),28.1,5.4*,45.5,26.4,71.2
Fc1ccc(Sc2cc(Cl)c(-c3ccccc3)nn2)cc1,86.8,.,.,82.2,.
CCCc1[nH][nH]c(=O)c1C(c1cccc(Cl)c1)C(C#N)C#N (stereo not drawn),103.1,16.6*,57.3,92.8,90.1
O=S(Cc1ccccc1)CC(O)(c1ccc(Cl)cc1)c1ccc(Cl)cc1 (stereo not drawn),12.7,.,.,5.7*,.
Cc1ccc2nc(-c3ccccn3)cc(C(=O)N3CCN(c4ncccn4)CC3)c2c1,75.0,56.8,80.5,78.5,106.5
O=C1OC(Nc2ccc3c(c2)OCO3)c2ccccc21 (stereo not drawn),14.4,16.1*,55.7,16.4,48.9*
CCCCOc1ccc(-c2nnn(CC(=O)NCc3ccco3)n2)cc1,31.3,29.1*,56.9,29.2,51.8
O=C(O)CCCNC(=O)c1ccccn1,87.6,.,.,86.7,.
COC(=O)/C=C1\N/C(=N\c2nc(C)cc(C)n2)N(c2ccc(C)c(C)c2)C1=O,66.5,.,.,57.2,.
Cc1cc(NCCCN2CCOCC2)n2ncc(-c3ccccc3)c2n1,87.3,25.8*,82.7,86.8,86.4
CCOC(=O)C1C(=O)C=C(c2ccc(Br)cc2)CC1c1ccco1 (stereo not drawn),30.8,27.6*,97.0,35.5,99.6
C#CCn1c(S(=O)(=O)Cc2ccc(OC)cc2)nc(-c2ccccc2)c1-c1ccccc1,50.0,.,.,50.5,.
COc1ccccc1-c1cc(-c2ccccc2)nc(SC(C(N)=O)c2ccccc2)c1C#N (stereo not drawn),3.5*,.,.,53.8,.
COc1cccc(N(CC(=O)N/N=C(\C)c2cccs2)S(C)(=O)=O)c1,98.5,.,.,96.3,.
COc1ccc(-n2cc(C(=O)Nc3cc([N+](=O)[O-])ccc3OC)c3ccccc3c2=O)cc1,87.0,.,.,88.4,.
Cc1ccc(Sc2ccc(/C=N/O)cc2[N+](=O)[O-])cc1,83.3,1.1*,76.1,76.5,73.1
CNc1sc(C(=O)c2ccc(F)cc2)c(N)c1-c1nc2ccccc2s1,76.9,5.7*,25.3*,75.5,57.2
O=C(Oc1ccc(OC(=O)C2CCC2)cc1)C1CCC1,86.2,.,.,73.8,.
Cc1ccccc1CSc1ccc(-c2ccc3c(c2)OCO3)nn1,88.7,.,.,98.8,.
CCn1c2ccccc2c2cc(/C=N/n3cn[nH]c3=S)ccc21,56.1,15.2*,76.0,69.7,84.9
CC1=C(C)CS(=O)N(c2ccc(S(N)(=O)=O)cc2)C1 (stereo not drawn),98.8,12.4*,95.0,92.6,69.0
CC(C)Sc1nc(SCC(=O)NCc2ccco2)c2c3c(sc2n1)COC(C)(C)C3,80.0,34.2*,85.7,68.7,91.2
SMILES,HCT116 PTEN-null,H69AR inhibit,HUVEC inhibit,HCT116 bCat-KO,Fibroblast inh
CC(C)c1cc(N2CCC(=O)NC2=O)cc(C(=O)O)c1O,96.3,.,.,93.9,.
O=C1C=C(Nc2ccccc2O)c2ccccc2C1=O,1.8*,7.9*,4.7*,2.3*,13.0*
CC(C)Cc1cc(C(=O)Nc2sc3c(c2C#N)CCCC3)no1,89.9,90.9,96.5,96.2,91.1
CCOc1cc(/C=N/NC(N)=O)cc(Br)c1OCc1ccccc1F,100.3,.,.,94.7,.
CCCCN(C(=O)NC(=O)Nc1ccc(C)cn1)S(C)(=O)=O,98.8,.,.,92.1,.
O=C(Nc1cccc(-c2cn3ccccc3n2)c1)c1cc2ccccc2oc1=O,1.8*,.,.,2.8*,.
CCOc1cc(C(=S)N2CCCCC2)ccc1OCC(=O)NCc1ccccc1,98.5,22.7*,104.9,92.7,97.5
Cc1cc(C(=O)CSc2nc3ccccc3[nH]2)c(C)n1Cc1ccco1,31.3,.,.,32.6,.
Cc1ccc2[nH]c(=O)c(CNS(=O)(=O)c3ccccc3)c(-c3ccccc3)c2c1,88.8,.,.,88.6,.
Cn1c(Cl)cnc1C1CC(=O)c2cc(Cl)ccc2O1 (stereo not drawn),1.8*,0.2*,39.3,2.8*,16.1*
COc1ccccc1C(=O)Nc1nc(-c2ccc(S(=O)(=O)N3CCOCC3)cc2)cs1,8.8,44.9,48.7,5.7*,22.7*
Cc1ccc2nc(NC(=O)c3ccc(Cl)s3)sc2c1,80.4,20.2*,70.1,86.4,50.8
CC(NCCC(c1ccccc1)c1ccccc1)c1ccccc1 (stereo not drawn),4.0,0.2*,25.9*,1.9*,2.7*
CCOc1cc2nc(-c3ccc(OC)c(OC)c3)nc(N3CC(C)OC(C)C3)c2cc1OC (stereo not drawn),87.7,.,.,91.3,.
CCCCn1c(NC(=O)c2ccccc2)c(C#N)c2nc3ccccc3nc21,38.2,.,.,51.3,.
CCc1cccc(NC(=O)CCCSc2nc3ccccc3[nH]2)c1,81.3,.,.,93.1,.
Cc1cnc(NC(=O)c2cc3c(s2)CCCC3)s1,64.7,23.9*,75.8,65.2,83.4
CCOC(=O)c1sc(NC(=O)CSc2nc3c(cc2C#N)CCCCCC3)c(C#N)c1C,16.0,.,30.2,21.8,76.5
COc1ccc(N(CC(O)Cn2cnc3ccccc32)S(=O)(=O)c2ccc(C)cc2)cc1 (stereo not drawn),90.9,.,.,89.3,.
COc1ccccc1-c1cc(C(F)(F)F)nc(S(=O)(=O)CCCC(=O)Nc2cc(C)on2)n1,2.0*,.,.,4.0*,.
O=C(NCCc1ccccn1)C(F)(F)C(F)(F)C(F)(F)C(F)(F)C(F)(F)C(F)F,101.6,.,.,90.2,.
COC(=O)[C@@]1(Cc2ccc(F)cc2)[C@H]2c3cc(C(=O)N(C)C)n(Cc4ccc(OC(F)(F)F)cc4)c3C[C@H]2CN1C(=O)c1ccccc1,11.2,.,.,6.6,.
CCOC(=O)c1[nH]c(C)c(C(=O)Nc2ccc(C)c(F)c2)c1C,38.1,20.3*,73.0,48.0,92.3
Cc1cc(N2CCC(C)CC2)nc(SCC(=O)c2ccccc2)n1,78.3,39.5*,87.6,71.8,92.4
COc1ccc(OC)c(NC(=S)N2CCC(C(O)(c3ccccc3)c3ccccc3)CC2)c1,76.1,.,.,71.3,.
